Results: ChEMBL document CHEMBL1130245, “Syntheses and photodynamic activities of novel trisulfonated zinc phthalocyanine derivatives” (1997)

Tests used:
[1] = (§1) Light dose to inactivate 90% of mouse mammary tumor cells (EMT-6) incubated with 1 uM dye for a period of 1 hour.; format: functional
In short: (§2)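 EMT-6 mouse mammary tumor cells, 15 × 10^3 per well, were grown overnight in Waymouth's with 15% FBS and incubated at 37 °C with dye at 1 µM in Waymouth's 1% FBS (1 h for line 1, 24 h for line 2). Cells were rinsed and exposed to 660-700 nm red light at 10 mW cm-2 (1.5-30 J cm-2). MTT read at 595 nm next day; LD90 extrapolated from survival curves; 8 replicates per light dose, ≥3 experiments.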

[2] = tested on: Mus musculus; experiment: Medium edema caused with EMT-6 tumor at drug dose 2 umol kg e-1, at light dose 400 J cme-2, and at time period of 24 hr; ++ = Medium edema; format: functional, organism-based; details: tested as the Zn salt or complex
In short: (§3)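 Male BALB/c mice (18-22 g), depilated; 2 × 10^5 EMT-6 cells implanted intradermally on each hind thigh; used 6-8 days later (tumors 3-5 mm diameter, 2-3 mm thick). Dye in PBS given iv (2-20 µmol kg-1); 24 or 48 h later one tumor illuminated with 650-700 nm xenon-lamp light, the other left as control. Edema scored 24 h post-PDT.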

[3] = tested on: Mus musculus; experiment: Medium edema caused with EMT-6 tumor at drug dose 5 umol kg e-1, at light dose 400 J cme-2, and at time period of 48 hr; ++ = Medium edema; format: functional, organism-based; details: tested as the Zn salt or complex; in short: as §3
[4] = species: Mus musculus; experiment: Percent regression with EMT-6 Tumor in BALB/c mice at drug dose 5 umol kg e-1, at light dose 400 J cme-2, and at time period of 48 hr.; format: functional; in short: as §3
[5] = species: Mus musculus; experiment: Percent necrosis with EMT-6 Tumor in BALB/c mice at drug dose 2 umol kg e-1, at light dose 400 J cme-2, and at time period of 24 hr.; format: functional; in short: as §3
[6] = species: Mus musculus; experiment: Percent necrosis with EMT-6 Tumor in BALB/c mice at drug dose 5 umol kg e-1, at light dose 300 J cme-2, and at time period of 24 hr.; format: functional; in short: as §3
[7] = species: Mus musculus; experiment: Percent necrosis with EMT-6 Tumor in BALB/c mice at drug dose 5 umol kg e-1, at light dose 400 J cme-2, and at time period of 24 hr.; format: functional; in short: as §3
[8] = species: Mus musculus; experiment: Percent necrosis with EMT-6 Tumor in BALB/c mice at drug dose 5 umol kg e-1, at light dose 400 J cme-2, and at time period of 48 hr.; format: functional; in short: as §3
[9] = species: Mus musculus; experiment: Percent regression with EMT-6 Tumor in BALB/c mice at drug dose 2 umol kg e-1, at light dose 400 J cme-2, and at time period of 24 hr.; format: functional; in short: as §3
[10] = species: Mus musculus; experiment: Percent regression with EMT-6 Tumor in BALB/c mice at drug dose 5 umol kg e-1, at light dose 300 J cme-2, and at time period of 24 hr.; format: functional; in short: as §3
[11] = species: Mus musculus; experiment: Percent regression with EMT-6 Tumor in BALB/c mice at drug dose 5 umol kg e-1, at light dose 400 J cme-2, and at time period of 24 hr.; format: functional; in short: as §3
[12] = (§4) Light dose to inactivate 90% of mouse mammary tumor cells (EMT-6) incubated with 1 uM dye for a period of 24 hour.; format: functional; in short: as §2
[13] = tested on: Mus musculus; experiment: Medium edema caused with EMT-6 tumor at drug dose 2 umol kg e-1, at light dose 400 J cme-2, and at time period of 24 hr.; format: functional, organism-based; details: tested as the Zn salt or complex; in short: as §3
[14] = tested on: Mus musculus; experiment: Medium edema caused with EMT-6 tumor at drug dose 5 umol kg e-1, at light dose 300 J cme-2, and at time period of 24 hr.; ++ = Medium edema; format: functional, organism-based; details: tested as the Zn salt or complex; in short: as §3
[15] = tested on: Mus musculus; experiment: Medium edema caused with EMT-6 tumor at drug dose 2 umol kg e-1, at light dose 400 J cme-2, and at time period of 24 hr.; ++ = Medium edema; format: functional, organism-based; details: tested as the Zn salt or complex; in short: as §3
[16] = tested on: Mus musculus; experiment: Medium edema caused with EMT-6 tumor at drug dose 5 umol kg e-1, at light dose 400 J cme-2, and at time period of 48 hr.; ++ = Medium edema; format: functional, organism-based; details: tested as the Zn salt or complex; in short: as §3
[17] = species: Mus musculus; experiment: Percent necrosis with EMT-6 Tumor in BALB/c mice at drug dose 5 uMol kg e-1, at light dose 400 J cme-2, and at time period of 24 hr.; format: functional; in short: as §3
[18] = tested on: Mus musculus; experiment: Medium edema caused with EMT-6 tumor at drug dose 5 umol kg e-1, at light dose 400 J cme-2, and at time period of 24 hr; ++ = Medium edema; format: functional, organism-based; details: tested as the Zn salt or complex; in short: as §3
[19] = species: Mus musculus; experiment: Percent regression with EMT-6 Tumor in BALB/c mice at drug dose 5 umol kg e-1, at light dose 400 J cme-2, and at time period of 24 hr.
[20] = species: Mus musculus; experiment: as §1; format: functional; details: tested as the Zn salt or complex; in short: as §2
[21] = tested on: Mus musculus; experiment: Light […] edema caused with EMT-6 tumor at drug dose 5 umol kg e-1, at light dose 400 J cme-2, and at time period of 24 hr; + = Light edema; format: functional, organism-based; details: tested as the Zn salt or complex; in short: as §3
[22] = species: Mus musculus; experiment: as §4; format: functional; details: tested as the Zn salt or complex; in short: as §2
[23] = tested as the Zn salt or complex

Row | Structure (SMILES) | LD90 [1] [J cm**-2] | Regression response [4] [%] | Necrosis response [5] [%] | Necrosis response [6] [%] | Necrosis response [7] [%] | Necrosis response [8] [%] | Regression response [9] [%] | Regression response [10] [%] | Regression response [11] [%] | LD90 [12] [J cm**-2] | also measured
1 | CC(C)(C)c1ccc2cc3c(cc2c1)-c1nc-3nc2[n-]c(nc3nc(nc4[n-]c(n1)c1cc(S(=O)(=O)O)ccc41)-c1cc(S(=O)(=O)O)ccc1-3)c1cc(S(=O)(=O)O)ccc21.[Zn+2] | 21 | 87 | 60 | 71 | 100 | 87 | 60 | 43 | 86 | 2.5 | Edema [2]: Medium edema; Edema [3]: Medium edema
2 | CC(C)(C)c1ccc2c(c1)-c1nc-2nc2[n-]c(nc3nc(nc4[n-]c(n1)c1cc(S(=O)(=O)O)ccc41)-c1cc(S(=O)(=O)O)ccc1-3)c1cc(S(=O)(=O)O)ccc21.[Zn+2] | >30 | 37 | 50 | 12 | 100 | 37 | 33 | 0 | 90 | 2.5 | Edema [13]: Medium edema; Edema [14]: Medium edema
3 | O=S(=O)(O)c1ccc2c(c1)-c1nc-2nc2[n-]c(nc3nc(nc4[n-]c(n1)c1ccc(S(=O)(=O)O)cc41)-c1ccc(S(=O)(=O)O)cc1-3)c1ccc(S(=O)(=O)O)cc21.[Zn+2] | >30 | 38 | 12 |  | 91 | 50 | 12 |  |  | 14 | Edema [15]: Medium edema; Edema [16]: Medium edema; Regression response [17]: 91%
4 | O=S(=O)(O)c1ccc2c(c1)-c1nc-2nc2[n-]c(nc3nc(nc4[n-]c(n1)c1ccc(S(=O)(=O)O)cc41)-c1ccccc1-3)c1ccc(S(=O)(=O)O)cc21.[Zn+2] | 29 |  |  |  | 12 |  |  |  |  | 5 | Edema [18]: Medium edema; Regression response [19]: 0%
5 | O=S(=O)(O)c1ccc2c(c1)-c1nc-2nc2[nH]c(nc3nc(nc4[nH]c(n1)c1ccc(S(=O)(=O)O)cc41)-c1nc(-c4ccccc4)c(-c4ccccc4)nc1-3)c1ccc(S(=O)(=O)O)cc21 |  |  |  |  |  |  |  |  |  |  | LD90 [20]: > 30 J cm··-2; Edema [21]: Light edema; Necrosis response [7, 23]: 25%; LD90 [22]: 19.5 J cm··-2; Regression response [19, 23]: 0%
